Data set [1] deals with Klebsiella pneumoniae. Put plainly: Antibacterial activity against extended-spectrum beta-lactamase harboring Klebsiella pneumoniae ATCC 700603 after 18 to 24 hrs by two-fold serial dilution method. Format: functional. An outline of the steps: (§1)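 Agar two-fold serial dilution in Mueller-Hinton agar. Strains came from the Chinese Center for Disease Control and Prevention. Compounds were dissolved in 0.1 N NaOH and water, then diluted in melted agar to final levels stepping down from 128. Plates were inoculated with bacterial cfu and incubated at 35 C for 18–24 h. MIC is the lowest concentration giving 90% growth inhibition.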

Data set [2] deals with Klebsiella pneumoniae. In words: Antibacterial activity against extended-spectrum beta-lactamase deficient Klebsiella pneumoniae 15-2 after 18 to 24 hrs by two-fold serial dilution method. In kind it is functional. The method in brief: (§2)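 Agar two-fold dilution MIC. Compounds were dissolved in 0.1 N NaOH and water, then serially diluted in melted Mueller-Hinton agar, with top concentrations starting at 128. Plates were inoculated at about 10 cfu and incubated at 35 °C for 18–24 h. MIC was taken as the lowest concentration giving 90% inhibition of growth.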

Data set [3] relates to Stenotrophomonas maltophilia. In words: Antibacterial activity against Stenotrophomonas maltophilia ATCC 13636 after 18 to 24 hrs by two-fold serial dilution method. In kind it is functional. The method in brief:
as §2

The subject of data set [4] is Enterococcus faecalis. Put plainly: Antibacterial activity against Enterococcus faecalis ATCC 51299 after 18 to 24 hrs by two-fold serial dilution method. Format: functional. The method in brief:
as §2

The test system of data set [5] is Staphylococcus aureus. In words: Antibacterial activity against methicillin-sensitive Staphylococcus aureus ATCC 29213 after 18 to 24 hrs by two-fold serial dilution method. In kind it is functional. An outline of the steps: as §1
The test system of data set [6] is Acinetobacter calcoaceticus. In words: Antibacterial activity against Acinetobacter calcoaceticus ATCC 19606 after 18 to 24 hrs by two-fold serial dilution method. Format: functional. The method in brief:
as §2

Data set [7] relates to Klebsiella aerogenes. In words: Antibacterial activity against Enterobacter aerogenes ATCC 13048 after 18 to 24 hrs by two-fold serial dilution method. Format: functional. The method in brief: as §2
Data set [8] deals with Enterococcus faecium. In words: Antibacterial activity against Enterococcus faecium 13-7 after 18 to 24 hrs by two-fold serial dilution method. Format: functional. The method in brief:
as §2

Data set [9] concerns Citrobacter freundii. Put plainly: Antibacterial activity against extended-spectrum beta-lactamase harboring Citrobacter freundii ATCC 43864 after 18 to 24 hrs by two-fold serial dilution method. Format: functional. An outline of the steps:
as §1

Data set [10] relates to Staphylococcus aureus. In words: Antibacterial activity against methicillin-resistant Staphylococcus aureus ATCC 33591 after 18 to 24 hrs by two-fold serial dilution method. Format: functional. The method in brief: as §1
Data set [11] relates to Enterococcus faecium. Put plainly: Antibacterial activity against Enterococcus faecium ATCC 700221 after 18 to 24 hrs by two-fold serial dilution method. In kind it is functional. The method in brief:
as §2

Data set [12] relates to Escherichia coli. In words: Antibacterial activity against extended-spectrum beta-lactamase harboring Escherichia coli ATCC 35218 after 18 to 24 hrs by two-fold serial dilution method. Format: functional. The method in brief:
as §1

For data set [13], the system named is Serratia marcescens. Put plainly: Antibacterial activity against Serratia marcescens ATCC 21074 after 18 to 24 hrs by two-fold serial dilution method. In kind it is functional. An outline of the steps: as §2
Data set [14] relates to Enterococcus faecalis. In words: Antibacterial activity against Enterococcus faecalis ATCC 29212 after 18 to 24 hrs by two-fold serial dilution method. In kind it is functional. An outline of the steps: as §2
Data set [15] deals with Proteus vulgaris. In words: Antibacterial activity against Proteus vulgaris ATCC 29905 after 18 to 24 hrs by two-fold serial dilution method. Format: functional. The method in brief:
as §2

The test system of data set [16] is Enterobacter cloacae. Put plainly: Antibacterial activity against Enterobacter cloacae ATCC 43560 after 18 to 24 hrs by two-fold serial dilution method. Format: functional.
In data set [17] the test system is Proteus mirabilis. In words: Antibacterial activity against Proteus mirabilis 13-1 after 18 to 24 hrs by two-fold serial dilution method. Format: functional. An outline of the steps: as §2
The subject of data set [18] is Staphylococcus epidermidis. In words: Antibacterial activity against methicillin-resistant Staphylococcus epidermidis 13-3 after 18 to 24 hrs by two-fold serial dilution method. Format: functional. An outline of the steps:
as §1

Data set [19] has as its system Providencia rettgeri. Put plainly: Antibacterial activity against Providencia rettgeri ATCC 31052 after 18 to 24 hrs by two-fold serial dilution method. Format: functional. An outline of the steps: as §2
Data set [20] is described as follows: Cytotoxicity against African green monkey Vero cells assessed as reduction in cell viability after 72 hrs by MTT assay. In kind it is cell-based. The settings on record: chlorocebus sabaeus. An outline of the steps:
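VERO cells were kept in MEM with Earle's salts and 10% FBS at 37 °C, 5% CO2. They were seeded in 96-well plates and allowed to recover for 24 h. Cells were then exposed to compounds in DMSO over a series from 1000 down to 4 for 72 h. Viability was read by MTT, and CC50 was calculated by Bliss analysis.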
A general note: Tetrazolium assays rely on reduction of a dye to a coloured formazan, in cell work by metabolically active cells.

For data set [21], the system named is Mycobacterium tuberculosis. Put plainly: Antimycobacterial activity against Mycobacterium tuberculosis H37Rv after 7 days. In kind it is functional. As to conditions: 168 h. An outline of the steps: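 Rapid direct susceptibility test in 48-well plates. Two-fold dilutions of compound from DMSO stocks were mixed with an equal volume of bacterial suspension. Medium-only wells served as growth controls and water-only wells as no-growth controls. Plates were sealed and held at 37 C in a humid box, and controls were checked at 3 days. MIC (90% growth inhibition) was read visually by high-magnification observation of the cells and re-read at 7 days.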

The test system of data set [22] is Morganella morganii. Put plainly: Antibacterial activity against Morganella morganii ATCC 25830 after 18 to 24 hrs by two-fold serial dilution method. In kind it is functional. The method in brief:
as §2

Data set [23] concerns Pseudomonas aeruginosa. In words: Antibacterial activity against Pseudomonas aeruginosa ATCC 27853 after 18 to 24 hrs by two-fold serial dilution method. In kind it is functional. An outline of the steps: as §2
Data set [24] relates to Escherichia coli. In words: Antibacterial activity against extended-spectrum beta-lactamase deficient Escherichia coli ATCC 25922 after 18 to 24 hrs by two-fold serial dilution method. In kind it is functional. An outline of the steps: as §2
Data set [25] deals with Staphylococcus epidermidis. In words: Antibacterial activity against methicillin-sensitive Staphylococcus epidermidis ATCC 12228 after 18 to 24 hrs by two-fold serial dilution method. Format: functional. An outline of the steps: as §2

Each structure is given as a SMILES string. Converted amounts (≈) assume the structure as drawn.

The values that follow come from ChEMBL document CHEMBL4270565, “Design, synthesis and antimicrobial evaluation of propylene-tethered ciprofloxacin-isatin hybrids” (Eur J Med Chem, 2018).

Turning to `O=C1C(=O)N(CCCOC(=O)c2cn(C3CC3)c3cc(N4CCN(CCCN5C(=O)C(=O)c6ccccc65)CC4)c(F)cc3c2=O)c2ccccc21`, the MIC90 (commonly an inhibitory concentration at the 90% level, which refers to growth in some studies and to a panel of isolates in others) in data set [1] is 64 µg/mL (≈ 90.7 µM); in data set [2], 64 µg/mL (≈ 90.7 µM); in data set [3], over 128 µg/mL; in data set [4], over 128 µg/mL; in data set [5], 128 µg/mL (≈ 181 µM); in data set [6], 128 µg/mL (≈ 181 µM). In addition, the MIC90 is 64 µg/mL (≈ 90.7 µM) in [7]; over 128 µg/mL in data set [8]; 64 µg/mL (≈ 90.7 µM) in data set [9]; over 128 µg/mL in data set [10]; over 128 µg/mL in data set [11]; 16 µg/mL (≈ 22.7 µM) in data set [12]. Moreover, the MIC90 in data set [13] was 32 µg/mL (≈ 45.3 µM); in [14] it was 64 µg/mL (≈ 90.7 µM); in data set [15], 64 µg/mL (≈ 90.7 µM); in data set [16] it was 128 µg/mL (≈ 181 µM); in data set [17], 64 µg/mL (≈ 90.7 µM); in data set [18] it was over 128 µg/mL. Also, the MIC90 in data set [19] was 128 µg/mL (≈ 181 µM); in data set [21] it was 12.5 µg/mL (≈ 17.7 µM); in data set [22], 64 µg/mL (≈ 90.7 µM); in data set [23] it was over 128 µg/mL; in data set [24] it was 4 µg/mL (≈ 5.67 µM); in data set [25], 64 µg/mL (≈ 90.7 µM). Also, the 50% cytotoxic concentration (CC50) (in general, the concentration that lowers cell viability or growth by half) at 72 h in data set [20] amounted to 32 µg/mL (≈ 45.3 µM).

Turning to `NNC(=O)c1ccncc1` [ISONIAZID], the MIC90 in data set [21] was determined as 0.05 µg/mL (≈ 0.365 µM).

For the compound `C[C@H]1COc2c(N3CCN(C)CC3)c(F)cc3c(=O)c(C(=O)O)cn1c23.C[C@H]1COc2c(N3CCN(C)CC3)c(F)cc3c(=O)c(C(=O)O)cn1c23.O` [LEVOFLOXACIN], the MIC90 was 0.5 µg/mL in data set [1]; at most 0.03 µg/mL in data set [2]; 1 µg/mL in data set [3]; 1 µg/mL in [4]; 0.125 µg/mL in data set [5]; 0.125 µg/mL in data set [6]. The MIC90 is 0.06 µg/mL in data set [7]; 64 µg/mL in data set [8]; at most 0.03 µg/mL in data set [9]; 0.125 µg/mL in [10]; 16 µg/mL in data set [11]; at most 0.03 µg/mL in data set [12]. In addition, the MIC90 is 0.125 µg/mL in data set [13]; 1 µg/mL in data set [14]; at most 0.03 µg/mL in data set [15]; at most 0.03 µg/mL in data set [16]; at most 0.03 µg/mL in data set [17]; 4 µg/mL in [18]. For the same compound, the MIC90 in data set [19] is at most 0.03 µg/mL; in data set [22], at most 0.03 µg/mL; in data set [23], 2 µg/mL; in [24], at most 0.03 µg/mL; in data set [25], 0.125 µg/mL.

`CO[C@H]1/C=C/O[C@@]2(C)Oc3c(C)c(O)c4c(O)c(c(/C=N/N5CCN(C)CC5)c(O)c4c3C2=O)NC(=O)/C(C)=C\C=C\[C@H](C)[C@H](O)[C@@H](C)[C@@H](O)[C@@H](C)[C@H](OC(C)=O)[C@@H]1C` [RIFAMPIN] came in with an MIC90 in data set [21] of 0.39 µg/mL (≈ 0.474 µM).
